# ChEMBL document CHEMBL1142195, “A novel nonnucleoside analogue that inhibits human immunodeficiency virus type 1 isolates resistant to current nonnucleoside reverse transcriptase inhibitors” (Antimicrob Agents Chemother, 2007)
# pEC50: −log10 of the molar value. Active and inactive are the calls of the source. No cut-off for these calls is given here.
# Experiments:
# [1] = tested on: Human immunodeficiency virus 1; assay: Antiviral activity against HIV1 isolate with RT K103N-V108I-P225H mutation; format: functional, organism-based
# Outline: (§1)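 VSV-G-pseudotyped pNL4-3.Luc.R−E− molecular clones carrying the RT mutations, single-round infection of HeLa-JC53 cells (15,000/well) at MOI 0.03. Compounds serially diluted 1:4 in DMSO then in phenol red-free DMEM with 2% FBS, final DMSO 0.2%. Incubated 48 h at 37°C, 5% CO2. Luciferase read-out by chemiluminescence gives the EC50. Fold change is relative to wt virus, mean of two tests.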
# [2] = tested on: Human immunodeficiency virus 1; assay: Antiviral activity against HIV1 isolate with RT K103N-F227L mutation; format: functional, organism-based; outline: as §1
# [3] = tested on: Human immunodeficiency virus 1; assay: Antiviral activity against HIV1 isolate with RT K103N-G190A mutation; format: functional, organism-based; outline: as §1
# [4] = tested on: Human immunodeficiency virus 1; assay: Antiviral activity against HIV1 isolate with RT K101E mutant; format: functional, organism-based; outline: as §1
# [5] = tested on: Human immunodeficiency virus 1; assay: Antiviral activity against HIV1 isolate with RT V106I mutation in Hela-JC-53 cells; format: functional
# [6] = tested on: Human immunodeficiency virus 1; assay: Antiviral activity against wild type HIV1 NL4-3 in Hela-JC53 cells in the presence of 5% human serum after 48 hrs; format: functional, organism-based; conditions: Human immunodeficiency virus 1, NL4-3, Hela-JC53, 48 h
# Outline: (§2)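 HeLa-JC53 cells (1.5 × 10^4) infected with VSV-G-pseudotyped NL4-3.Luci.R−E− reporter virus at MOI 0.03, with 1:4 serial compound dilutions. Heat-inactivated human serum added to final 0–50% on a basal 2% FBS medium. Incubated 48 h at 37°C in 5% CO2. Luciferase read-out; EC50 by nonlinear regression.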
# [7] = Half life in dog at 20 mg/kg, po; format: ADME, organism-based, Canis lupus familiaris; parameters: dose 20 mg/kg, route oral; conditions: in vivo
# [8] = tested on: Human immunodeficiency virus 1; assay: Antiviral activity against HIV1 isolate with RT F227L mutation in Hela-JC-53 cells; format: functional
# [9] = tested on: Human immunodeficiency virus 1; assay: Antiviral activity against wild type HIV1 NL4-3 in Hela-JC53 cells in the presence of 30% human serum after 48 hrs; format: functional, organism-based; conditions: Human immunodeficiency virus 1, NL4-3, Hela-JC53, 48 h; outline: as §2
# [10] = AUC in dog at 20 mg/kg, po; format: ADME, organism-based, Canis lupus familiaris; parameters: dose 20 mg/kg, route oral; conditions: plasma
# [11] = tested on: Human immunodeficiency virus 1; assay: Antiviral activity against HIV1 isolate with RT A98G mutation; format: functional, organism-based; outline: as §1
# [12] = Cmax in dog at 20 mg/kg, po; format: ADME, organism-based, Canis lupus familiaris; parameters: dose 20 mg/kg, route oral; conditions: in vivo
# [13] = tested on: Human immunodeficiency virus 1; assay: Antiviral activity against HIV1 isolate with RT V106I, Y181C, F227L mutation in Hela-JC-53 cells; format: functional
# [14] = tested on: Human immunodeficiency virus 1; assay: Antiviral activity against HIV1 isolate with RT D123G mutation in Hela-JC-53 cells; format: functional
# [15] = tested on: Human immunodeficiency virus 1; assay: Antiviral activity against HIV1 isolate with RT V106I, Y181C, F227L, T369I mutation in Hela-JC-53 cells; format: functional
# [16] = Tmax in dog at 10 mg/kg, iv; format: ADME, organism-based, Canis lupus familiaris; parameters: dose 10 mg/kg, route intravenous; conditions: in vivo
# [17] = tested on: Human immunodeficiency virus 1; assay: Inhibition of non-B HIV1 isolates (clades A, AC, C, D and F); format: functional, organism-based
# [18] = tested on: Human immunodeficiency virus 1; assay: Antiviral activity against HIV1 isolate with RT G190S mutation; format: functional, organism-based; outline: as §1
# [19] = tested on: Human immunodeficiency virus 1; assay: Antiviral activity against HIV1 isolate with RT Y188L mutation; format: functional, organism-based; outline: as §1
# [20] = molecular target: T1, DNA polymerase alpha catalytic subunit (Homo sapiens) (UniProt P09884); assay: Inhibition of human DNA polymerase alpha upto 45 uM
# T1 sequence (whole entry): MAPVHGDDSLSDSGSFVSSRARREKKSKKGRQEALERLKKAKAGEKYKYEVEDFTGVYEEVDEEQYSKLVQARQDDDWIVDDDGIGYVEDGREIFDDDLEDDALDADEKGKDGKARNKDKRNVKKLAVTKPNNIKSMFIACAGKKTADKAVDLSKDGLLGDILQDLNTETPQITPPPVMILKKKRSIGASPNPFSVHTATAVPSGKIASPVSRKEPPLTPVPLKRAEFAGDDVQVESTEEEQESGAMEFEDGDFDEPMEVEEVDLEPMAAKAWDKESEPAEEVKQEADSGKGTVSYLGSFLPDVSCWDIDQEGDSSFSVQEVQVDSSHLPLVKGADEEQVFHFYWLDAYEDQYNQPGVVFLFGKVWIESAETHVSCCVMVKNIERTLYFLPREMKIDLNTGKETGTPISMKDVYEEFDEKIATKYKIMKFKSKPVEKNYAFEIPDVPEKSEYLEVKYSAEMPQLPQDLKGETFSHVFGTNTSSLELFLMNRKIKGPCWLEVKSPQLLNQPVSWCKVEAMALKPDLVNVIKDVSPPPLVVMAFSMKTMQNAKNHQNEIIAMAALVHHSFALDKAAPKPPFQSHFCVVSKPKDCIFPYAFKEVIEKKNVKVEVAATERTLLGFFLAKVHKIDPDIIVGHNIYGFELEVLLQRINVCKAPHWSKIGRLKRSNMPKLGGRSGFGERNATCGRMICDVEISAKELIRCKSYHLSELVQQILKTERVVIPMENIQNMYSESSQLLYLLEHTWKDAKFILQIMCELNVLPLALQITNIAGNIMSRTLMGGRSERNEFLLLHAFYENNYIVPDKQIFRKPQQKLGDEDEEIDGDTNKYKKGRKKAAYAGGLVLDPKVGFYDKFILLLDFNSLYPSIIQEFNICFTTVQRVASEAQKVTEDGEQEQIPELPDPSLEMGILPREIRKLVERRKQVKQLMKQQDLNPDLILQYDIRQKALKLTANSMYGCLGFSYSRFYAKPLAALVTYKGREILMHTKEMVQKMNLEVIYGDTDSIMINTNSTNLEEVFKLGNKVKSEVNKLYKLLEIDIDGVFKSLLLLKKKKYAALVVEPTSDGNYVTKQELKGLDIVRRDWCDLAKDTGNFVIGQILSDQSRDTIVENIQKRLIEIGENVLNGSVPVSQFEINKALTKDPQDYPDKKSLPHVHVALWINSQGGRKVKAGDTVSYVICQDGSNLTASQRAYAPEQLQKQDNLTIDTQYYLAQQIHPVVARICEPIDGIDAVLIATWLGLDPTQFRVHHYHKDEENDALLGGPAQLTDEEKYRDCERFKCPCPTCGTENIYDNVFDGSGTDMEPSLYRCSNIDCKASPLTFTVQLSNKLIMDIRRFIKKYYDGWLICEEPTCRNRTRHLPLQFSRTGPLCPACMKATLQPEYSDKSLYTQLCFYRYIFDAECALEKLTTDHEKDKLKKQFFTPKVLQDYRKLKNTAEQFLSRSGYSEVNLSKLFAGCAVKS
smiles,measurement,setting,value
NS(=O)(=O)c1ccc(NC(=O)CSc2nnc(Br)n2-c2ccc(C3CC3)c3ccccc23)c(Cl)c1,pEC50,[1],9.82
same,pEC50,[2],10.10
same,pEC50,[3],9.49
same,pEC50,[4],9.59
same,Fold change,[5],1
same,pEC50,[6],8.62
same,half-life,[7],3.36 h
same,Fold change,[8],0.7
same,pEC50,[9],8.07
same,AUC,[10],19600 ng·h/mL
same,pEC50,[11],9.52
same,Cmax,[12],1980 ng/mL
same,Fold change,[13],18.7
same,Fold change,[14],1
same,Fold change,[15],111.9
same,Tmax,[16],0.28 h
same,Activity,[17],Active
same,pEC50,[18],9.64
same,pEC50,[19],9.09
same,Activity,[20],inactive
